Our source for the IC50, Papp and logD values is ChEMBL document CHEMBL4251655 (Eur J Med Chem, 2018).

Data set [1] addresses T1, Mitogen-activated protein kinase kinase kinase 5 (Homo sapiens, UniProt Q99683).
T1 sequence (Q99683 whole entry): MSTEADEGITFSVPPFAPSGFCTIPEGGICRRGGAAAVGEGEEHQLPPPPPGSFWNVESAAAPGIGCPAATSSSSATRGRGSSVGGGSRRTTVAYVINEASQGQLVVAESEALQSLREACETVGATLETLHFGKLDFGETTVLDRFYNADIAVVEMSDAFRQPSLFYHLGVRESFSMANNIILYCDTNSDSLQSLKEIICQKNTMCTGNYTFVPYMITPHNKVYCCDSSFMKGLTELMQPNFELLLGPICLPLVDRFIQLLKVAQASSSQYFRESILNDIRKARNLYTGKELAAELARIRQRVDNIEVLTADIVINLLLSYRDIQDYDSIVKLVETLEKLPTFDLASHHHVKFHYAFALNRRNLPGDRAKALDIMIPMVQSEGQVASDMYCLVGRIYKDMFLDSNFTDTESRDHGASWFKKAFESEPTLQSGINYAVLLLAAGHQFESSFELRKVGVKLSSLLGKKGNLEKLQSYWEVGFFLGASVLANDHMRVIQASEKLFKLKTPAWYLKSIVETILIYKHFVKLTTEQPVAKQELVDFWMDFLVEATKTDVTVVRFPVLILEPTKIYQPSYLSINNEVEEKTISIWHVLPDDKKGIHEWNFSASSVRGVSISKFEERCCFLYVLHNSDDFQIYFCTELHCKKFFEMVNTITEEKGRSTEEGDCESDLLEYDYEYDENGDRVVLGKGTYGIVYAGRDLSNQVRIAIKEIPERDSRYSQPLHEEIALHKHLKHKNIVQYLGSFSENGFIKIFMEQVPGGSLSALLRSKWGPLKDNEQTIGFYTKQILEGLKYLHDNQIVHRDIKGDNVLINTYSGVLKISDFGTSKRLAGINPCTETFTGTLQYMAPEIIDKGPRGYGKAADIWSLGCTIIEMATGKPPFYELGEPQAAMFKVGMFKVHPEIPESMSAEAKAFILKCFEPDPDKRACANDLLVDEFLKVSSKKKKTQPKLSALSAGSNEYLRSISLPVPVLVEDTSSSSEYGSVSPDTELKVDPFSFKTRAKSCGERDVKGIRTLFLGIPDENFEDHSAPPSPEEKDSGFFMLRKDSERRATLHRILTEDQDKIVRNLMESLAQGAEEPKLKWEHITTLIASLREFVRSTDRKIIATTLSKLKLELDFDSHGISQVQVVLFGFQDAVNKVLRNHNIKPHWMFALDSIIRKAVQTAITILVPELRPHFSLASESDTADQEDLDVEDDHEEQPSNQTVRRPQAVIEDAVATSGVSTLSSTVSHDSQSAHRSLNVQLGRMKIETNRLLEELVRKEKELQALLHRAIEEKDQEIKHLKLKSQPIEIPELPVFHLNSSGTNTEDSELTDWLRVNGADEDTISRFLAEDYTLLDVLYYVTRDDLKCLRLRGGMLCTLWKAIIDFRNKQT
As to the kind of experiment: Inhibition of recombinant full length human GST-tagged ASK1 expressed in baculovirus expression system using STK3 peptide substrate preincubated for 15 mins followed by substrate addition measured after 90 mins in presence of 1 mM ATP by HTRF assay. An outline of the steps:
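Full-length recombinant human ASK1 (3 nM final) in kinase buffer with 5 mM MgCl2 and 1 mM DTT, preincubated with compound 15 min at 25 °C. Reaction started with ATP (1 mM) and STK3 peptide (1 µM final), run 90 min at room temperature, 2% DMSO. Stopped with EDTA detection mix, HTRF read after 2 h. Kiapp fitted by Morrison or competitive equation, converted to IC50 by Cheng-Prusoff using ATP Km 48 µM. Mean of at least two determinations.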

Data set [2] concerns the target T1, Mitogen-activated protein kinase kinase kinase 5. Description: Inhibition of recombinant full length human ASK1 expressed in HEK293/AP1-Luc cells assessed as reduction in p38 phosphorylation after 18 hrs by HTRF assay. Format: cell-based. In outline:
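HEK293/AP-1luc cells stably overexpressing wild-type human full-length ASK1 (constitutively active, no stimulus), seeded at 25K cells/well, held 8 h at 37 °C, then switched to Optimem with Geneticin. Compound dilution series added (final DMSO 0.5%) for 18 h at 37 °C, 5% CO2. Cells lysed 1 h at room temperature; phospho-p38 read by HTRF after overnight (18 h) detection. Mean of at least two determinations.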

Data set [3] is described as follows: Permeability of the compound in RRCK cells. The note with it: dog, MDCK; read-out: permeability. In kind it is ADME, cell-based, Canis lupus familiaris, MDCKII-LE.
The nature of data set [4]: Lipophilicity, log D at pH 7.4 by shake flask method. Particulars: buffer.

The structures appear in SMILES notation.

For `CC(C)n1cnnc1-c1cccc(NC(=O)c2cccc(C(N)=O)c2)n1`, the IC50 in data set [1] was found to be 580 nM.

For the compound `CCS(=O)(=O)Nc1ccc(OC)c(C(=O)Nc2cccc(-c3nncn3C(C)C)n2)c1`, the IC50 in data set [2] was 41 nM; in data set [1], 0.32 nM. Further, the Papp in data set [3] came out at 5.6 ×10⁻⁶ cm/s. Besides, the logD in data set [4] was 2.2.

Take `CNC(=O)c1ccc(OC)c(C(=O)Nc2cccc(-c3nncn3C(C)C)n2)c1`: the IC50 stood at 272 nM in data set [2] and 2.4 nM in data set [1]. Besides, the Papp in data set [3] is 9.8 ×10⁻⁶ cm/s. In data set [4], this compound came in with a logD of 1.8.

As to `CCS(=O)(=O)Nc1cccc(C(=O)Nc2cccc(-c3nncn3C(C)C)n2)c1`, in data set [1], the IC50 was 73 nM. Also, the logD in data set [4] was 1.7.

On to `CC(C)n1cnnc1-c1cccc(NC(=O)c2cccc(-c3ncc[nH]3)c2)n1`, for which the half-maximal inhibitory concentration (IC50) in data set [1] came out at 170 nM. In data set [4], this compound had a logD of 2.4.
